Calls of active or inactive are those of the source. No cut-off for these calls is given here.
What was measured:
Leishmania donovani [1] = assay: Antileishmanial activity against Leishmania donovani MHOM/IN/80/Dd8 promastigotes infected in BALB/c mouse assessed as reduction in parasite load in spleen at 100 mg/kg, ip administered once daily for 5 days measured 7 days post dose by giemsa staining-based assay relative to control; assay type: functional; set-up: scale not given: the % may be the effect or the level left
How it was run: (§1)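 Hamster-passaged strain was transformed to promastigotes. Stationary-phase cells (2 × 10^7 in 0.2 mL PBS) were injected into the tail vein of BALB/c mice. From day 15 post-infection, mice received compound ip in 8% DMSO in PBS for 5 consecutive days, 5 mice per group. Mice were killed day 7 post-treatment. Liver and spleen burden was read from Giemsa-stained stamp smears as LDU.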

Leishmania donovani [2] = assay: Induction of apoptosis in Leishmania donovani MHOM/IN/80/Dd8 promastigotes assessed as early apoptotic cells at 50 uM measured after 48 hrs by Annexin V-FITC/propidium iodide staining based assay (reference value: 6.91%); assay type: functional
Leishmania donovani [3] = assay: Antileishmanial activity against Leishmania donovani MHOM/IN/80/Dd8 promastigotes infected in BALB/c mouse assessed as reduction in parasite load in liver at 25 mg/kg, ip administered once daily for 5 days measured 7 days post dose by giemsa staining-based assay relative to control; assay type: functional; set-up: scale not given: the % may be the effect or the level left; how it was run: as §1
[4] = Half life in BALB/c mouse at 50 mg/kg, po administered via gavage by LC-MS/MS analysis; assay type: ADME, organism-based; details: in vivo
Leishmania donovani [5] = assay: Induction of apoptosis in Leishmania donovani MHOM/IN/80/Dd8 promastigotes assessed as late apoptotic cells at 50 uM measured after 12 hrs by Annexin V-FITC/propidium iodide staining based assay (reference value: 0.46%); assay type: functional
Leishmania donovani [6] = assay: Induction of apoptosis in Leishmania donovani MHOM/IN/80/Dd8 promastigotes assessed as late apoptotic cells at 50 uM measured after 24 hrs by Annexin V-FITC/propidium iodide staining based assay (reference value: 0.02%); assay type: functional
Leishmania donovani [7] = assay: Induction of apoptosis in Leishmania donovani MHOM/IN/80/Dd8 promastigotes assessed as increase in meta-caspase activity at 50 uM using BOC-GRR-AMC as substrate preincubated for 1 hr followed by substrate addition and measured after 2 hrs in presence of meta-caspase inhibitor antipain by fluorometric assay; assay type: functional, organism-based
How it was run: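 Log-phase promastigotes were pretreated for 1 h with antipain (1 μM) or zVAD-fmk (100 μM), then exposed to 50 μM compound or 0.1% DMSO. Metacaspase activity in lysates was read with fluorogenic BOC-GRR-AMC and expressed as RFU per mg protein.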

Leishmania donovani [8] = assay: Induction of apoptosis in Leishmania donovani MHOM/IN/80/Dd8 promastigotes assessed as DNA fragmentation at 50 uM after 48 hrs by TUNEL staining-based confocal microscopic analysis; assay type: functional, organism-based
How it was run: (§2)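 Log-phase promastigotes (1 × 10^5) were treated with 50 μM compound or 0.1% DMSO vehicle for 48 h. DNA fragmentation was labelled with an APO-BrdU TUNEL kit with PI counterstain. Cells were imaged by phase-contrast and fluorescence microscopy.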

Leishmania donovani [9] = assay: Induction of mitochondrial potential loss in Leishmania donovani MHOM/IN/80/Dd8 promastigotes at 50 uM by JC1 dye-based flow cytometry; assay type: functional, organism-based; details: TDE = time-dependent effect
How it was run: (§3)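 Exponential-phase promastigotes were incubated with 50 μM compound for 6−48 h, or 0.1% DMSO vehicle. CCCP (50 μM) served as positive control. After JC-1 staining, the red-to-green fluorescence shift was measured by flow cytometry.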

Leishmania donovani [10] = assay: Induction of mitochondrial potential loss in Leishmania donovani MHOM/IN/80/Dd8 promastigotes assessed as shift in red to green fluorescence at 50 uM after 6 hrs by JC1 dye-based flow cytometry (reference value: 7.37%); assay type: functional; how it was run: as §3
Leishmania donovani [11] = assay: Induction of nitric oxide generation in Leishmania donovani MHOM/IN/80/Dd8 promastigotes assessed as increase in fluorescence at 50 uM measured after 12 hrs by DAF-2DA dye-based flow cytometry relative to control; assay type: functional
How it was run: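 Log-phase promastigotes exposed to 50 μM for 6–18 h, vehicle control 0.1% DMSO, then labelled with 40 μM DAF-2DA. Fluorescence (GMFC) read by flow cytometry and expressed as fold change over vehicle. At least 3 independent experiments in duplicate.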

Leishmania donovani [12] = assay: Induction of plasma membrane permeabilization in Leishmania donovani MHOM/IN/80/Dd8 promastigotes assessed as increase in fluorescence at MIC measured after 4 hrs by sytox green dye based flow cytometry relative to 0.1 % triton-X 100; assay type: functional
Leishmania donovani [13] = assay: Induction of mitochondrial potential loss in Leishmania donovani MHOM/IN/80/Dd8 promastigotes assessed as shift in red to green fluorescence at 50 uM after 12 hrs by JC1 dye-based flow cytometry (reference value: 7.37%); assay type: functional; how it was run: as §3
Leishmania donovani [14] = assay: Induction of apoptosis in Leishmania donovani MHOM/IN/80/Dd8 promastigotes assessed as DNA fragmentation at 50 uM after 48 hrs by TUNEL staining-based fluorescence assay; assay type: functional, organism-based; how it was run: as §2
Leishmania donovani [15] = assay: Antileishmanial activity against Leishmania donovani MHOM/IN/80/Dd8 promastigotes infected in BALB/c mouse assessed as reduction in parasite load in liver at 100 mg/kg, ip administered once daily for 5 days measured 7 days post dose by giemsa staining-based assay relative to control; assay type: functional; set-up: scale not given: the % may be the effect or the level left; how it was run: as §1
[16] = Clearance in BALB/c mouse at 50 mg/kg, po administered via gavage by LC-MS/MS analysis; assay type: ADME, organism-based; details: in vivo
Leishmania donovani [17] = assay: Induction of mitochondrial membrane disruption in Leishmania donovani MHOM/IN/80/Dd8 promastigotes assessed as reduction in intracellular ATP level at 50 uM measured after 6 to 48 hrs by luciferase-based assay relative to control; assay type: functional
How it was run: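 Promastigotes were incubated with 0.1% DMSO or 50 μM compound for 6−48 h. Cytosolic ATP was quantified by bioluminescence assay. At least 3 independent experiments in duplicate.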

Leishmania donovani [18] = assay: Induction of reactive oxygen species generation in Leishmania donovani MHOM/IN/80/Dd8 promastigotes at 50 uM measured after 24 hrs by H2DCFDA probe-based flow cytometry (reference value: 7%); assay type: functional
[19] = AUC (0 to infinity) in BALB/c mouse at 50 mg/kg, po administered via gavage by LC-MS/MS analysis; assay type: ADME, organism-based; set-up: dose 50 mg/kg, time infinity, route oral; details: in vivo
[20] = AUC (0 to 48 hrs) in BALB/c mouse at 50 mg/kg, po administered via gavage by LC-MS/MS analysis; assay type: ADME, organism-based; set-up: time < 48 hr, dose 50 mg/kg, route oral; details: in vivo
Leishmania donovani [21] = assay: Induction of apoptosis in Leishmania donovani MHOM/IN/80/Dd8 promastigotes assessed as late apoptotic cells at 50 uM measured after 48 hrs by Annexin V-FITC/propidium iodide staining based assay (reference value: 0.02%); assay type: functional
Leishmania donovani [22] = assay: Induction of mitochondrial potential loss in Leishmania donovani MHOM/IN/80/Dd8 promastigotes assessed as shift in red to green fluorescence at 50 uM after 24 hrs by JC1 dye-based flow cytometry (reference value: 7.37%); assay type: functional; how it was run: as §3
Leishmania donovani [23] = assay: Antileishmanial activity against Leishmania donovani MHOM/IN/80/Dd8 amastigotes harboring luciferase reporter gene infected in mouse J774 cells assessed as stimulation of host immunity by measuring change in TGFbeta level at 50 uM after 48 hrs by ELISA; assay type: functional, organism-based
How it was run: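 Infected J774 macrophages (24 h infection) were treated with 50 μM compound for 48 h. Culture supernatants were assayed by ELISA for TNF-α and IL-12 (Th1) and for TGF-β and IL-10 (Th2), compared with infected untreated cells.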

Leishmania donovani [24] = assay: Induction of apoptosis in Leishmania donovani MHOM/IN/80/Dd8 promastigotes assessed as late apoptotic cells at 50 uM measured after 48 hrs by Annexin V-FITC/propidium iodide staining based assay (reference value: 0.46%); assay type: functional

In the case of `Cc1cc(-c2ccc(OCCn3c([N+](=O)[O-])cnc3C)cc2)nc2ccccc12`, the Activity (Leishmania donovani [1]) is reported as 81.7%, the Activity (Leishmania donovani [2]) is reported as 18.07% and the Activity (Leishmania donovani [3]) is reported as >62%. It also gave a half-life [4] of 4.02 h, an Activity (Leishmania donovani [5]) of 20.59% and an Activity (Leishmania donovani [6]) of 10.04%. For the same molecule, the inhibition (Leishmania donovani [7]) was “inactive”, the Activity (Leishmania donovani [8]) was “Active” and the Activity (Leishmania donovani [9]) was “Tde”. The Activity (Leishmania donovani [10]) was 23.15%, the “fold change (FC)” value (Leishmania donovani [11]) was 3.6 and the Activity (Leishmania donovani [12]) was 3.63%. The Activity (Leishmania donovani [13]) was 33.15%, the Activity (Leishmania donovani [14]) was “Active” and the Activity (Leishmania donovani [15]) was 82.5%. For the same molecule, the CL/F [16] was 45.8 mL/min/kg, the Imax (Leishmania donovani [17]) was >67% and the Activity (Leishmania donovani [18]) was 41.41%. For the same molecule, the AUC(0-inf) [19] was 18200 ng·h/mL, the AUC(0-t) at 48 h [20] was 18200 ng·h/mL and the Activity (Leishmania donovani [21]) was 0.41%. The Activity (Leishmania donovani [22]) was 54.18%, the Activity (Leishmania donovani [23]) was “inactive” and the Activity (Leishmania donovani [24]) was 44.11%.

Reference: ChEMBL document CHEMBL4396890, “Synthesis, Biological Evaluation, Structure-Activity Relationship, and Mechanism of Action Studies of Quinoline-Metronidazole Derivatives Against Experimental Visceral Leishmaniasis” (J Med Chem, 2019)
